The source of these data is ChEMBL document CHEMBL1123516, “Substituted 1,3,4-thiadiazoles with anticonvulsant activity. 1. Hydrazines” (J Med Chem, 1986).

The subject of one experiment is Mus musculus. The experiment is described as follows: Anticonvulsant activity tested by maximal metrazole seizure (MMS) test in mouse after 1 hr of administration. The class given is functional. An outline of the steps:
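Male BKW mice, 18-22 g, dosed orally with compound in 2% Tween 80/water. Metrazol 120 mg/kg ip was given 1 h after dosing. ED50 for block of hind limb tonic seizure was derived by Bliss probit analysis.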
On to `Clc1ccccc1-c1nnc(NNC2CCCC2)s1`, for which the ED50 was over 100 mg/kg.
The same measure, in the same setting: next, `Cc1ccccc1-c1nnc(NNC2CCCC2)s1.Cl`: over 100 mg/kg.
The compound `Cc1ccccc1-c1nnc(N(C)NC(C)C)s1.Cl` registered an ED50 of 38 mg/kg.
On the same count and under the same terms, the figure for `CNN(C)c1nnc(-c2ccccc2-c2ccccc2)s1.Cl` is over 100 mg/kg; for `CN(Nc1ccccc1)c1nnc(-c2ccccc2Cl)s1` it is over 100 mg/kg.
Compound `NN(CCc1ccccc1)c1nnc(-c2ccccc2Cl)s1` gave an ED50 of about 200 mg/kg.
Same read-out and setting: the figure for `CN(N)c1nnc(-c2cccc(Oc3ccccc3)c2)s1` is 111 mg/kg; for `NN(Cc1ccccc1)c1nnc(-c2ccccc2Cl)s1` it is 143 mg/kg; for `CC(C)N(c1nnc(-c2ccccc2Cl)s1)N(C)C.Cl` it is over 200 mg/kg.
Same read-out and setting: next, `CNN(c1nnc(-c2ccccc2Cl)s1)C(C)C`: over 100 mg/kg; `CC(C)NN(C)c1nnc(-c2ccccc2-c2ccccc2)s1.Cl`: 66 mg/kg; `Clc1ccccc1-c1nnc(NNc2ccccc2)s1`: over 200 mg/kg.
Still for that read-out and setting: the figure for `NN(c1ccccc1)c1nnc(-c2ccccc2-c2ccccc2)s1` is over 100 mg/kg; for `Cl.NN(c1nnc(-c2ccccc2Cl)s1)C1CCCCC1` it is over 100 mg/kg.
`CN(NC1CCCC1)c1nnc(-c2ccccc2Cl)s1.Cl` returned an ED50 of over 100 mg/kg.
On the same count and under the same terms, the figure for `Cc1ccccc1-c1nnc(NN(C)C(C)C)s1` is over 100 mg/kg; for `CC(C)NNc1nnc(-c2ccccc2-c2ccccc2)s1` it is 44 mg/kg.
The same measure, in the same setting: the figure for `CCCCCCOc1ccccc1-c1nnc(N(C)NC)s1.Cl` is 39 mg/kg; for `CNNc1nnc(-c2ccccc2C)s1` it is over 100 mg/kg; for `NN(c1ccccc1)c1nnc(-c2ccccc2Cl)s1` it is over 100 mg/kg.
The same measure, in the same setting: next, `CNN(Cc1ccccc1)c1nnc(-c2ccccc2Cl)s1.Cl`: over 100 mg/kg; `CCCCN(N)c1nnc(-c2ccccc2C)s1.Cl`: 60 mg/kg.
`Cc1ccccc1-c1nnc(N(C)NC2CCCC2)s1.Cl` displayed an ED50 of 81 mg/kg. This ED50 and that of the compound before are within 1.5-fold of each other.
Still for that read-out and setting: next, `CCCCCCOc1ccccc1-c1nnc(NNC2CCCC2)s1.Cl`: over 100 mg/kg; `Cc1ccccc1-c1nnc(N(C)NC(c2ccccc2)c2ccccc2)s1`: over 200 mg/kg.
`CC(C)N(N)c1nnc(-c2ccccc2-c2ccccc2)s1` yielded an ED50 of over 100 mg/kg.
On the same count and under the same terms, next, `Cc1ccccc1-c1nnc(NNC(c2ccccc2)c2ccccc2)s1`: over 100 mg/kg; `Cl.NN(Cc1ccccc1)c1nnc(-c2ccccc2-c2ccccc2)s1`: over 200 mg/kg; `Cc1ccccc1-c1nnc(NNc2ccccc2)s1`: over 100 mg/kg.
For the compound `Cc1ccccc1-c1nnc(N(Cc2ccccc2)N(C)C)s1.Cl`, the ED50 was over 100 mg/kg.

The next experiment concerns Mus musculus. The experiment is described as follows: Anticonvulsant activity tested by maximal electroshock test (MES) in mouse after 1 hr of administration. The class given is functional. A digest of the protocol: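 Male BKW mice (LACA origin), 18-22 g, dosed ip or po with compound dissolved or suspended in 2% Tween 80 in distilled water. Readout was block of hind limb tonic seizure. ED50 was derived by probit analysis using the computerized Bliss method.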
(Protection in the maximal electroshock model is a classic sign of anticonvulsant action.)
Regarding `Clc1ccccc1-c1nnc(NNC2CCCC2)s1`, the ED50 was over 100 mg/kg.
The same measure, in the same setting: the figure for `Cl.NNc1nnc(-c2ccc(-c3ccccc3)cc2)s1` is over 200 mg/kg; for `Cc1ccccc1-c1nnc(NNC2CCCC2)s1.Cl` it is over 100 mg/kg; for `Cc1ccccc1-c1nnc(N(C)NC(C)C)s1.Cl` it is 35 mg/kg.
Same read-out and setting: the figure for `CNN(C)c1nnc(-c2ccccc2-c2ccccc2)s1.Cl` is about 100 mg/kg.
On the same count and under the same terms, next, `CN(Nc1ccccc1)c1nnc(-c2ccccc2Cl)s1`: over 100 mg/kg; `NN(CCc1ccccc1)c1nnc(-c2ccccc2Cl)s1`: over 100 mg/kg; `CN(N)c1nnc(-c2cccc(Oc3ccccc3)c2)s1`: 100 mg/kg.
In the case of `NN(Cc1ccccc1)c1nnc(-c2ccccc2Cl)s1`, it took a dose of 186 mg/kg to reach the 50% effect level (ED50).
`CC(C)N(c1nnc(-c2ccccc2Cl)s1)N(C)C.Cl` had an ED50 of 116 mg/kg.
Still for that read-out and setting: the figure for `CNN(c1nnc(-c2ccccc2Cl)s1)C(C)C` is over 100 mg/kg.
Same read-out and setting: next, `CC(C)NN(C)c1nnc(-c2ccccc2-c2ccccc2)s1.Cl`: 55 mg/kg; `Clc1ccccc1-c1nnc(NNc2ccccc2)s1`: over 100 mg/kg; `NN(c1ccccc1)c1nnc(-c2ccccc2-c2ccccc2)s1`: over 100 mg/kg.
Still for that read-out and setting: the figure for `Cl.NN(c1nnc(-c2ccccc2Cl)s1)C1CCCCC1` is over 100 mg/kg; for `CN(NC1CCCC1)c1nnc(-c2ccccc2Cl)s1.Cl` it is 106 mg/kg.
On to `Cc1ccccc1-c1nnc(NN(C)C(C)C)s1`, for which it took a dose of 140 mg/kg to reach the 50% effect level (ED50). This ED50 and that of the compound before are within 1.5-fold of each other.
In turn, `CC(C)NNc1nnc(-c2ccccc2-c2ccccc2)s1` returned an ED50 of 35 mg/kg. Compared with the last compound, the ED50 is about 4-fold lower.
The same measure, in the same setting: next, `CCCCCCOc1ccccc1-c1nnc(N(C)NC)s1.Cl`: under 250 mg/kg; `CNNc1nnc(-c2ccccc2C)s1`: over 100 mg/kg; `CN(N)c1nnc(-c2ccc(-c3ccccc3)cc2)s1`: over 200 mg/kg.
In turn, `NN(c1ccccc1)c1nnc(-c2ccccc2Cl)s1` yielded an ED50 of over 100 mg/kg.
The same measure, in the same setting: next, `CNN(Cc1ccccc1)c1nnc(-c2ccccc2Cl)s1.Cl`: over 100 mg/kg; `CCCCN(N)c1nnc(-c2ccccc2C)s1.Cl`: 119 mg/kg; `Cc1ccccc1-c1nnc(N(C)NC2CCCC2)s1.Cl`: 110 mg/kg.
The compound `CCCCCCOc1ccccc1-c1nnc(NNC2CCCC2)s1.Cl` yielded an ED50 of over 100 mg/kg.
On the same count and under the same terms, next, `Cc1ccccc1-c1nnc(N(C)NC(c2ccccc2)c2ccccc2)s1`: over 200 mg/kg.
Regarding `CC(C)N(N)c1nnc(-c2ccccc2-c2ccccc2)s1`, the ED50 is over 100 mg/kg.
On the same count and under the same terms, next, `Cc1ccccc1-c1nnc(NNC(c2ccccc2)c2ccccc2)s1`: over 200 mg/kg; `Cl.NN(Cc1ccccc1)c1nnc(-c2ccccc2-c2ccccc2)s1`: over 200 mg/kg; `Cc1ccccc1-c1nnc(NNc2ccccc2)s1`: over 100 mg/kg.
Still for that read-out and setting: next, `Cc1ccccc1-c1nnc(N(Cc2ccccc2)N(C)C)s1.Cl`: over 200 mg/kg.

The ED50 is the midpoint of the dose-response relation.
